Type in all cases: functional
Experiment [1] concerns Fusarium oxysporum. Kind of experiment: Fungicidal activity against Fusarium oxysporum assessed as inhibition of mycelium growth at 588 uM at 25 +/- 0.5 degC. The method, boiled down: (§1)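 Mycelium growth rate test. Test sample dissolved in acetone and mixed into potato dextrose agar at the stated concentration, then fungal mycelial cakes were placed on the plates. Acetone served as blank and carbendazim as positive control. Plates were incubated at 25 ± 0.5 °C until the blank grew completely. Colony diameters were then measured, and inhibitory ratio was calculated against the blank mean. Three replicates were run.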

The test system of experiment [2] is Thanatephorus cucumeris. In words: Fungicidal activity against Thanatephorus cucumeris assessed as inhibition of mycelium growth at 588 uM at 25 +/- 0.5 degC. An outline of the steps:
as §1

Experiment [3] has as its system Colletotrichum gloeosporioides. In words: Fungicidal activity against Colletotrichum gloeosporioides assessed as inhibition of mycelium growth at 588 uM at 25 +/- 0.5 degC. The method, boiled down: as §1
Experiment [4] deals with Pseudocercospora musae. Kind of experiment: Fungicidal activity against Pseudocercospora musae assessed as inhibition of mycelium growth at 588 uM at 25 +/- 0.5 degC. The method, boiled down: as §1
The subject of experiment [5] is Botryosphaeria berengeriana. Kind of experiment: Fungicidal activity against Botryosphaeria berengeriana assessed as inhibition of mycelium growth at 588 uM at 25 +/- 0.5 degC. The method, boiled down: as §1
The test system of experiment [6] is Sclerotinia sclerotiorum. Kind of experiment: Fungicidal activity against Sclerotinia sclerotiorum assessed as inhibition of mycelium growth at 588 uM at 25 +/- 0.5 degC. The method, boiled down:
as §1

Experiment [7] has as its system Alternaria alternata. In words: Fungicidal activity against Alternaria alternata assessed as inhibition of mycelium growth at 588 uM at 25 +/- 0.5 degC. The method, boiled down: as §1
For experiment [8], the system named is Alternaria alternata. Kind of experiment: Fungicidal activity against Alternaria alternata assessed as inhibition of mycelium growth at 272 uM at 25 +/- 0.5 degC. An outline of the steps: as §1
Experiment [9] concerns Pseudocercospora musae. In words: Fungicidal activity against Pseudocercospora musae assessed as inhibition of mycelium growth at 272 uM at 25 +/- 0.5 degC. An outline of the steps:
as §1

In experiment [10] the test system is Colletotrichum lindemuthianum. Kind of experiment: Fungicidal activity against Colletotrichum lindemuthianum assessed as inhibition of mycelium growth at 272 uM at 25 +/- 0.5 degC. An outline of the steps: as §1
The test system of experiment [11] is Fusarium oxysporum. In words: Fungicidal activity against Fusarium oxysporum assessed as inhibition of mycelium growth at 272 uM at 25 +/- 0.5 degC. An outline of the steps:
as §1

Experiment [12] relates to Phytophthora infestans. In words: Fungicidal activity against Phytophthora infestans assessed as inhibition of mycelium growth at 272 uM at 25 +/- 0.5 degC. The method, boiled down:
as §1

For experiment [13], the system named is Botrytis cinerea. In words: Fungicidal activity against Botryotinia fuckeliana assessed as inhibition of mycelium growth at 272 uM at 25 +/- 0.5 degC. The method, boiled down: as §1
Experiment [14] relates to Fusarium verticillioides. In words: Fungicidal activity against Fusarium verticillioides assessed as inhibition of mycelium growth at 272 uM at 25 +/- 0.5 degC. The method, boiled down: as §1
For experiment [15], the system named is Thanatephorus cucumeris. In words: Fungicidal activity against Thanatephorus cucumeris assessed as inhibition of mycelium growth at 272 uM at 25 +/- 0.5 degC. The method, boiled down: as §1
In experiment [16] the test system is Sclerotinia sclerotiorum. Kind of experiment: Fungicidal activity against Sclerotinia sclerotiorum assessed as inhibition of mycelium growth at 272 uM at 25 +/- 0.5 degC. An outline of the steps:
as §1

For a further experiment, the system named is Verticillium dahliae. In words: Fungicidal activity against Verticillium dahliae assessed as inhibition of mycelium growth at 272 uM at 25 +/- 0.5 degC. An outline of the steps: as §1
For experiment [17], the system named is Fusarium graminearum. Kind of experiment: Fungicidal activity against Fusarium graminearum assessed as inhibition of mycelium growth at 272 uM at 25 +/- 0.5 degC. An outline of the steps: as §1
Experiment [18] deals with Alternaria mali. In words: Fungicidal activity against Alternaria mali assessed as inhibition of mycelium growth at 272 uM at 25 +/- 0.5 degC. An outline of the steps: as §1
Experiment [19] has as its system Colletotrichum gloeosporioides. Kind of experiment: Fungicidal activity against Colletotrichum gloeosporioides assessed as inhibition of mycelium growth at 272 uM at 25 +/- 0.5 degC. The method, boiled down:
as §1

Experiment [20] concerns Phytophthora infestans. Kind of experiment: Fungicidal activity against Phytophthora infestans assessed as inhibition of mycelium growth at 52 uM at 25 +/- 0.5 degC. An outline of the steps:
as §1

In experiment [21] the test system is Botrytis cinerea. Kind of experiment: Fungicidal activity against Botryotinia fuckeliana assessed as inhibition of mycelium growth at 52 uM at 25 +/- 0.5 degC. An outline of the steps:
as §1

Experiment [22] relates to Alternaria mali. In words: Fungicidal activity against Alternaria mali assessed as inhibition of mycelium growth at 52 uM at 25 +/- 0.5 degC. The method, boiled down:
as §1

Experiment [23] deals with Fusarium verticillioides. In words: Fungicidal activity against Fusarium verticillioides assessed as inhibition of mycelium growth at 52 uM at 25 +/- 0.5 degC. An outline of the steps: as §1
Experiment [24] concerns Colletotrichum gloeosporioides. In words: Fungicidal activity against Colletotrichum gloeosporioides assessed as inhibition of mycelium growth at 52 uM at 25 +/- 0.5 degC. The method, boiled down: as §1
The subject of experiment [25] is Thanatephorus cucumeris. Kind of experiment: Fungicidal activity against Thanatephorus cucumeris assessed as inhibition of mycelium growth at 52 uM at 25 +/- 0.5 degC. An outline of the steps:
as §1

Experiment [26] relates to Fusarium graminearum. Kind of experiment: Fungicidal activity against Fusarium graminearum assessed as inhibition of mycelium growth at 52 uM at 25 +/- 0.5 degC. An outline of the steps:
as §1

Experiment [27] deals with Fusarium oxysporum. Kind of experiment: Fungicidal activity against Fusarium oxysporum assessed as inhibition of mycelium growth at 52 uM at 25 +/- 0.5 degC. An outline of the steps:
as §1

Experiment [28] concerns Sclerotinia sclerotiorum. In words: Fungicidal activity against Sclerotinia sclerotiorum assessed as inhibition of mycelium growth at 52 uM at 25 +/- 0.5 degC. An outline of the steps: as §1

Consider `C/C(=C\C=C\C(C)(C)O)C(=O)O` [LITSEACUBEBIC ACID], for which the inhibition at 588 µM stood at 56.7% in the experiment with Fusarium oxysporum [1]; 76.8% in the experiment on Thanatephorus cucumeris [2]; 71.2% in experiment [3]; 78.9% in the experiment with Pseudocercospora musae [4]; 59.2% in experiment [5]; 86.7% in the experiment on Sclerotinia sclerotiorum [6]. Also, the inhibition at 588 µM in the experiment with Alternaria alternata [7] was 57.8%.
Regarding `CC1=CC(=O)O[C@@H](C(C)(C)O)CC1`, the inhibition at 272 µM came out at 70.9% in the experiment with Alternaria alternata [8]; 65.5% in the experiment on Pseudocercospora musae [9]; 62.3% in [10]; 53.5% in the experiment with Fusarium oxysporum [11]; 66.4% with Phytophthora infestans [12]; 72% in the experiment on Botrytis cinerea [13]. Moreover, the inhibition at 272 µM was determined as 55.6% in the experiment on Fusarium verticillioides [14]; 80.2% in the experiment with Thanatephorus cucumeris [15]; 81.8% in the experiment on Sclerotinia sclerotiorum [16]; 66.6% with Verticillium dahliae; 73.8% in the experiment on Fusarium graminearum [17]; 66% in the experiment with Alternaria mali [18]. The inhibition at 272 µM in experiment [19] is 71.1%.
Regarding `COC(=O)Nc1nc2ccccc2[nH]1` [CARBENDAZIM], the inhibition at 52 µM (in the experiment on Phytophthora infestans [20]; with Botrytis cinerea [21]; with Alternaria mali [22]; with Fusarium verticillioides [23]; in experiment [24]; in the experiment with Thanatephorus cucumeris [25]) was 100% throughout. The inhibition at 52 µM in the experiment on Fusarium graminearum [26], with Fusarium oxysporum [27] and with Sclerotinia sclerotiorum [28] was 100% in each case.

In general, inhibition refers to the percentage by which the read-out fell short of the control.
